The record followed here is ChEMBL document CHEMBL1124344, “5-Piperazinylalkyl-2(3H)-oxazolones with neuroleptic activity” (J Med Chem, 1989).

This test concerns Mus musculus. Briefly: Inhibition of spontaneous motor activity after 1 hour of peroral administration in mouse. The class given is functional. To be noted: po. The gist of the method: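 Mice in groups of five were dosed orally with gum arabic suspensions at 10 mL/kg after an overnight fast, with a vehicle control group. Locomotion was counted for 10 min in a photocell activity cage, in at least two groups per dose. ED50, by probit analysis, is the dose giving 50% inhibition against controls.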

Molecules are shown by their SMILES.

By ED50 is commonly meant the midpoint of the dose-response relation. On to `COc1ccccc1N1CCN(CCCC(=O)c2ccc(F)cc2)CC1` [FLUANISONE], for which it took a dose of 7.7 mg/kg to reach the 50% effect level (ED50).
